Activity calls are given as the source filed them. The calls are words filed in the database; no cut-off is given here.

Our source for the Activity values is ChEMBL document CHEMBL1145518, “Potent immune-modulating and anticancer effects of NKT cell stimulatory glycolipids” (2007).

The subject of experiment [1] is Mus musculus. The experiment is described as follows: Induction of GM-CSF secretion in BALB/c mouse serum at 2 ug, iv after 2 hrs relative to control. It counts as functional. The method in brief:
(§1)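 BALB/c mice received an i.v. injection of 100 μl of glycolipid diluted to 20 μg/ml in saline from DMSO stock, with 1% DMSO as vehicle. Serum cytokines/chemokines were measured at 2 and 18 h after injection.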

A short description of experiment [2]: Promotion of maturation of human dendritic cells assessed as increase in CD80 expression at 3 ug/ml after 48 hrs. As to conditions: Dendritic cell. It counts as functional, cell-based. The method in brief:
(§2)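 Immature DCs were derived from leukopak CD14+ cells by 2 days in 300 units/ml GM-CSF plus 100 units/ml IL-4. DCs (2 × 10^6) were incubated with glycolipid at 3 μg/ml or vehicle for 48 h. Surface CD40, CD80, CD83, CD86 and HLA-DR were measured by flow cytometry as mean fluorescence intensity.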

Experiment [3] is described as follows: Promotion of maturation of human dendritic cells assessed as increase in CD83 expression at 3 ug/ml after 48 hrs. Conditions: Dendritic cell. It counts as functional, cell-based. The method in brief: as §2
Experiment [4] relates to 4T1. In words: Antitumor activity in mouse 4T1 cells xenografted BALB/c mouse assessed as suppression of tumor growth at 2 ug, iv. It counts as functional, cell-based. Put shortly: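 BALB/c mice (n = 6) were inoculated s.c. with 4T1 breast cancer cells. From day 3 they were treated i.v. with glycolipid or vehicle twice weekly for 4 weeks. Tumor volume was recorded every 3 days for 1 month, and survival was monitored up to 54 days.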

Experiment [5] can be described thus: Induction of IL10 secretion in human CD161+ CD3+ NKT cells at 10 ug/ml after 18 hrs relative to basal level. It counts as functional. The method in brief:
(§3)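 Human Vα24i NKT cell lines were expanded for 10 days on irradiated (3,000 rad) autologous immature DCs with 10 units/ml IL-2. The cells (1 × 10^5) were cocultured with 5 × 10^4 irradiated immature CD14+ DCs plus glycolipid at 10 μg/ml. Supernatants were collected at 18 h and read on a 22-plex Luminex bead panel. Triplicates, mean ± SD.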

A short description of experiment [6]: Promotion of maturation of human dendritic cells assessed as increase in CD40 expression at 3 ug/ml after 48 hrs. Conditions: Dendritic cell. It counts as functional, cell-based. Put shortly: as §2
For experiment [7], the system named is Mus musculus. The experiment is described as follows: Induction of MIPbeta secretion in BALB/c mouse serum at 2 ug, iv after 2 hrs relative to control. It counts as functional. Put shortly: as §1
The nature of experiment [8]: Induction of IL12p70 secretion in human CD161+ CD3+ NKT cells at 10 ug/ml after 18 hrs relative to basal level. It counts as functional. Put shortly: as §3
A short description of experiment [9]: Induction of IL2 secretion in human CD161+ CD3+ NKT cells at 10 ug/ml after 18 hrs relative to basal level. It counts as functional. The method in brief:
as §3

Experiment [10] is described as follows: Promotion of maturation of human dendritic cells assessed as increase in HLA-DR expression at 3 ug/ml after 48 hrs. It counts as functional, cell-based. Conditions: Dendritic cell. Put shortly:
as §2

Experiment [11] deals with Mus musculus. In words: Activation of natural killer cells in BALB/c mouse at 2 ug, iv after 72 hrs by flow cytometry. It counts as functional, organism-based. The method in brief: (§4)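 BALB/c mice (n = 4/group) were given 100 μl of glycolipid at 20 μg/ml in saline i.v., or 100 μl of 1% DMSO. Spleens were harvested after 72 h and splenocyte subsets counted by flow cytometry: mature DCs as CD11c+/CD80+/CD86+, activated NK as U5A2-13Ag+/CD3−/CD69+, activated NKT as U5A2-13Ag+/CD3+/CD69+. Assays were run in duplicate, mean ± SD.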
In general terms: In flow cytometry, cells or beads pass a laser one at a time.

Experiment [12] in a line: Induction of MIPalpha secretion in human CD161+ CD3+ NKT cells at 10 ug/ml after 18 hrs relative to basal level. It counts as functional. The method in brief: as §3
The subject of experiment [13] is Mus musculus. The experiment is described as follows: Activation of NKT cells in BALB/c mouse at 2 ug, iv after 72 hrs by flow cytometry. It counts as functional, organism-based. The method in brief:
as §4

Experiment [14] is described as follows: Promotion of maturation of human dendritic cells assessed as increase in CD86 expression at 3 ug/ml after 48 hrs. Conditions: Dendritic cell. It counts as functional, cell-based. The method in brief:
as §2

The subject of experiment [15] is Mus musculus. In words: Induction of IFN-gamma secretion in BALB/c mouse serum at 2 ug, iv after 18 hrs relative to control. It counts as functional. The method in brief:
as §1

Experiment [16] has as its system Mus musculus. In words: Activation of B cells in BALB/c mouse at 2 ug, iv after 72 hrs by flow cytometry. It counts as functional, organism-based.
The test system of experiment [17] is NKT. The experiment is described as follows: Stimulation of cell expansion of human invariant CD161+/ Valpha24+/ CD56+/ CD3+ NKT cells by flow cytometry method. It counts as functional, cell-based. Put shortly:
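CD56+ NK/NKT mixtures (2 × 10^6) were isolated from human leukopaks with anti-CD56 microbeads. They were cocultured with 4 × 10^5 autologous immature CD14+ DCs pulsed with glycolipid at 3 μg/ml, or with 0.3% DMSO, on day 2 for 18 h. Suspension cells were then transferred and kept in 100 units/ml IL-2 with fresh medium every 3 days. On day 9, CD161+/Vα24TCR+ cells were gated by flow cytometry and total Vα24i NKT cells counted. Triplicates, mean ± SD.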

On to `CCCCCCCCCCCCCCCCCCCCCCCCCC(=O)N[C@@H](CO[C@H]1O[C@H](CO)[C@H](O)[C@H](O)[C@H]1O)[C@H](O)[C@H](O)CCc1ccccc1`, for which the Activity in [1] worked out at 7.9; in experiment [5], 1.2; in experiment [7], 5.3; in experiment [8], 3.2; in experiment [9], 2.8; in experiment [12], 3.6. The molecule further returned an Activity in experiment [15] of 122.5. Also, the outcome in experiment [2], in experiment [3], in experiment [4], in experiment [6], in experiment [10] and in [11] was Active. Besides, the outcome in experiment [13] and in experiment [14] was Active.
As for `CCCCCCCCCCCCCCCCCCCCCCCCCC(=O)N[C@@H](CO[C@H]1O[C@H](CO)[C@H](O)[C@H](O)[C@H]1O)[C@H](O)[C@H](O)CCCCCCCCCCCCCC` [RGI-7000], the Activity in experiment [1] is 13.1; in experiment [5], 1.2; in experiment [7], 3.6; in experiment [8], 1.8; in [9], 2.3; in experiment [12], 2.9. In [15], the Activity turned out to be 300. For the same molecule, the outcome in [4], in experiment [16] and in [17] was Active.
